From ChEMBL document CHEMBL4665664, “Discovery of Orally Active Hydroxyethylamine Based SPPL2a Inhibitors” (ACS Med Chem Lett, 2019)
Calls of active or inactive are those of the source. The rule behind the calls is not given here.

What was measured:
[1] = molecular target: T1, Signal peptide peptidase-like 2A (Mus musculus) (UniProt Q9JJF9); assay: Inhibition of SPPL2a in mouse whole blood assessed as […] in CD74/p8 NTF accumulation at 4 uM incubated for 5 hrs by flow cytometric analysis based assay; format: tissue-based
T1 sequence (whole entry): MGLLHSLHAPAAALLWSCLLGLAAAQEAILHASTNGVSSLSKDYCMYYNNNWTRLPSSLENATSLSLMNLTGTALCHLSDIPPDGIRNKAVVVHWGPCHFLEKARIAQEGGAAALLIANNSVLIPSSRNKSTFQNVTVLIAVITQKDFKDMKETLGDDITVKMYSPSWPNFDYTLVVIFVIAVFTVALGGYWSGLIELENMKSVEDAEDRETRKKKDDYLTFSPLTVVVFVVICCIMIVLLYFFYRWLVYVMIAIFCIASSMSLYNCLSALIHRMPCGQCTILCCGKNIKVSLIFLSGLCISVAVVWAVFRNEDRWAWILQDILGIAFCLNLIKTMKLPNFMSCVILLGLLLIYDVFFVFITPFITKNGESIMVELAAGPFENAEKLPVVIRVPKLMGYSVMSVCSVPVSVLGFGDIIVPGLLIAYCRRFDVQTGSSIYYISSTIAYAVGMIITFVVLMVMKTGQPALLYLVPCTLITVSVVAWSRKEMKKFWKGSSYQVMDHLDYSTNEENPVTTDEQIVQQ

[2] = Half life in Balb/c mouse at 5 mg/kg, iv and 20 mg/kg, po by LC/MS/MS analysis; format: ADME, organism-based; conditions: in vivo
How it was run: (§1)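 Balb/c mice dosed 5 mg/kg i.v. and 20 mg/kg p.o. in PEG300/D5W (3:1); plasma concentration profile taken as mean of three animals; PK parameters derived from these profiles.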

[3] = Total plasma concentration in mouse at 30 mg/kg, po measured after 4 hrs by LC/MS/MS analysis; format: ADME, organism-based
How it was run: (§2)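 Single oral dose of 10, 30 or 100 mg/kg in PEG300/D5W (3:1); total plasma and spleen concentrations measured at termination, 4 h post-dose; reported as means ± SEM.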

Gamma-secretase = assay: Inhibition of gamma-secretase (unknown origin) expressed in HEK293 cells cotransfected with Notch1-VP16-GAL4 fusion and Gal4 luciferase reporter plasmid incubated for 24 hrs by luciferase reporter gene assay luminescence assay; format: cell-based, Homo sapiens
[4] = Total plasma concentration in mouse at 100 mg/kg, po measured after 4 hrs by LC/MS/MS analysis; format: ADME, organism-based; how it was run: as §2
[5] = molecular target: T2, Signal peptide peptidase-like 2A (Mus musculus, UniProt Q9JJF9); assay: Inhibition of SPPL2a in Balb/c mouse A20 cells assessed as […] in CD74/p8 NTF accumulation incubated for overnight by Western blot analysis; format: cell-based
T2 sequence (Q9JJF9 whole entry): T1 sequence (whole entry)
How it was run: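 Endogenous CD74/p8 NTF processing in mouse B cell line A20 measured by quantitative Western blot; IC50 derived.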

[6] = molecular target: T2, Signal peptide peptidase-like 2A; assay: Inhibition of mouse SPPL2a cotransfected with EGFP-NLP-fused TNFalpha (1 to 77 residues)-NTF incubated for 24 hrs by Hoechst staining based Cellomics ArrayScan analysis
[7] = Total plasma concentration in mouse at 10 mg/kg, po measured after 4 hrs by LC/MS/MS analysis; format: ADME, organism-based; how it was run: as §2
[8] = Drug uptake in mouse spleen at 100 mg/kg, po measured after 4 hrs by LC/MS/MS analysis; format: ADME, organism-based; conditions: read-out: Drug uptake; how it was run: as §2
[9] = Oral bioavailability in Balb/c mouse at 20 mg/kg by LC/MS/MS analysis; format: ADME, organism-based; conditions: in vivo; how it was run: as §1
[10] = Drug uptake in mouse spleen at 10 mg/kg, po measured after 4 hrs by LC/MS/MS analysis; format: ADME, organism-based; conditions: read-out: Drug uptake; how it was run: as §2
[11] = Volume of distribution in Balb/c mouse at 5 mg/kg, iv and 20 mg/kg, po by LC/MS/MS analysis; format: ADME, organism-based; conditions: in vivo; how it was run: as §1
[12] = Drug uptake in mouse spleen at 30 mg/kg, po measured after 4 hrs by LC/MS/MS analysis; format: ADME, organism-based; conditions: read-out: Drug uptake; how it was run: as §2
[13] = Dose normalized AUC in Balb/c mouse at 20 mg/kg, po by LC/MS/MS analysis; format: ADME, organism-based; conditions: in vivo; how it was run: as §1
[14] = molecular target: T3, Signal peptide peptidase-like 2B (Homo sapiens, UniProt Q8TCT7); assay: Inhibition of SPPL2b in human U2OS cells cotransfected with EGFP-labeled TNFalpha (1 to 76 residues)-NTF incubated for 24 hrs by Hoechst staining based Cellomics ArrayScan analysis; format: cell-based
T3 sequence (Q8TCT7 whole entry): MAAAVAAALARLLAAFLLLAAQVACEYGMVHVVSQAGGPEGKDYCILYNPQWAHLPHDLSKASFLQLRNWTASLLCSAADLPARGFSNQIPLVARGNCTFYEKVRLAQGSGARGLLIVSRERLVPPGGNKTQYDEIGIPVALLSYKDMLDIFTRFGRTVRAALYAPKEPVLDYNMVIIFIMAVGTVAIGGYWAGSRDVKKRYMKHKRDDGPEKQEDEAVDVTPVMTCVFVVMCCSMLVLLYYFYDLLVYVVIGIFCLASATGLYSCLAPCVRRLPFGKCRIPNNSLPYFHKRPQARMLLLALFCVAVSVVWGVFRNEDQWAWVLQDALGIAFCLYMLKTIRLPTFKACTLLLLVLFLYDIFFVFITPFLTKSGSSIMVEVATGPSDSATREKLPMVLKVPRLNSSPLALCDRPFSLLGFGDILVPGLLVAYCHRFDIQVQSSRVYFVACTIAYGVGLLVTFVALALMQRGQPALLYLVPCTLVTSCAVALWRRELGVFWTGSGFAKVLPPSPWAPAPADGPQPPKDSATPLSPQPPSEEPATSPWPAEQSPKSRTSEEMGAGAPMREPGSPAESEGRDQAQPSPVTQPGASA

Structure (SMILES): CC(C)(C)c1ccc(S(=O)(=O)N(C[C@H](O)[C@@H](N)c2ccc(OC(F)(F)F)cc2)C2CCC2)cc1
- inhibition [1]: Active
- half-life [2]: 5 h
- concentration at 4 h [3]: 0.25 µM
- IC50 (Gamma-secretase): 1300 nM
- concentration at 4 h [4]: 1.17 µM
- IC50 [5]: 150 nM
- IC50 [6]: 5 nM
- concentration at 4 h [7]: 0.12 µM
- concentration at 4 h [8]: 53.3 µM
- bioavailability [9]: 35%
- concentration at 4 h [10]: 6 µM
- Vd [11]: 12.3 L/kg
- concentration at 4 h [12]: 12.7 µM
- AUC/dose [13]: 282 nM·h
- IC50 [14]: 270 nM
